Measurements taken from publication PMC4688279 (Prostaglandins & other lipid mediators, 2015).
“And” between values parts separate entries of the source, which are not always exact repeats. Identical values can stand only once. Like-named read-outs stand apart in the source and are kept apart here.

What was measured:
[1] = system: primary rat hepatocytes; test: Metabolic stability in primary rat hepatocytes; assay type: in vitro ADME; details: for initially added TPPU remaining intact: after 20 hours, n=6
Outline: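 Rat hepatocytes were isolated by portal-vein perfusion with oxygenated 2 mM EDTA buffer (37°C, 40 mL/min, 45 min), then purified on a 58% Percoll gradient (800 × g, 5 min). 1×10^5 cells were plated and allowed to attach for 4 h. Test compound (1 or 10 μM) was added in DMEM, 0.1% DMSO final; n=6. One medium aliquot was frozen directly. The other was deconjugated with glucuronidase (10.000 U/mL) and sulfatase (700 U/mL) in acetate buffer, pH 5.0, for 24 h.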

[2] = system: Caco-2 cells; test: Caco-2 transwell model of in vitro intestinal absorption; assay type: in vitro ADME, human; details: after 6 hours of incubation
[3] = system: rat sEH; details: read-out: IC50 sEH; cited from earlier work
[4] = mice, cited from earlier work; for Cmax: read-out: Cmax in blood
[5] = cynomolgus monkeys, single oral dose 0.3 mg/kg; cited from earlier work
[6] = Chemical stability of TPPU in drinking water; assay type: physicochemical; details: 0.2% PEG400 in water, 8 days, plastic water bottles
[7] = system: mice sEH; details: read-out: IC50 sEH; cited from earlier work
[8] = mice, three weeks drinking water, cited from earlier work
[9] = assay type: in vivo; details: rat
[10] = system: human sEH; details: read-out: IC50 sEH; cited from earlier work

In the case of `CCC(=O)N1CCC(NC(=O)Nc2ccc(OC(F)(F)F)cc2)CC1` [TPPU], the “recovery of TPPU after glucuronidase/sulfatase treatment of the medium” value ([1]; 1 μM TPPU) is reported as 93 ± 9.3%, the “initially added TPPU remaining intact” value ([1]; 1 μM TPPU) is reported as 87 ± 3.5% and the “recovery of TPPU after glucuronidase/sulfatase treatment of the medium” value ([1]; 10 μM TPPU) is reported as 90 ± 5.9%. For the same compound, the “initially added TPPU remaining intact” value ([1]; 10 μM TPPU) was 90 ± 1.6% and 90%, the “added amount detected on the basolateral side” value [2] was 66% and the IC50 [3] was […]. For the same compound, the bioavailability ([4]; oral gavage 0.1–3 mg/kg, based on AUC) was 31–41%, the Cmax ([4]; single dose p.o. 0.1 mg/kg) was 270 nM and the Cmax ([4]; single dose p.o. 0.3 mg/kg) was 1700 nM. The Cmax [5] was 700 ± 600 nM, the “recovery in drinking water (chemical stability)” value ([6]; 0.2 mg/L) was 103 ± 3.2% and the “recovery in drinking water (chemical stability)” value ([6]; 10 mg/L) was 109 ± 4.9%. The IC50 [7] was 6 nM, the plasma level ([8]; 0.2 mg/kg BW daily) was 610 ± 130 nM and the plasma level ([8]; 0.6 mg/kg BW daily) was 1800 ± 445 nM. The “plasma concentration lower than whole blood concentration” value ([9]; day 8) was […], the “blood concentration at steady state” value ([9]; drinking water 5 mg/L (0.5 mg/kg BW), after 8 days) was […] and the distribution into brain ([9]; drinking water, day 8) was “A significant portion also crosses the blood brain barrier”. The “liver tissue level in comparison to heart tissue” value ([9]; group with the highest TPPU concentration, day 8) was “about 3.5 fold” and the IC50 [10] was […].
